Laboratory results: PMC11143523 (Acta Pharmaceutica Sinica. B, 2024)
Where “and” joins values, the source holds several entries; their conditions need not be identical. Identical values can stand only once. Each block holds one molecule with its values, some of them ahead of it. Square brackets hold non-standard residues; d marks the D form. Peptide text beside a SMILES is read from it. * marks the point of attachment. Ala(cPent) = N[C@@H](CC1CCCC1)C(=O)O; Cbz = O=C(OCc1ccccc1)*

How the values were obtained:
[1] = target: T1, APC‒Asef (Homo sapiens, UniProt P25054); assay: Fluorescence-polarization; assay type: binding; details: for inhibition at 400 µM: read-out: Inhibitory activity (inhibition rate %), at 400 μmol/L
T1 sequence (P25054 303-739): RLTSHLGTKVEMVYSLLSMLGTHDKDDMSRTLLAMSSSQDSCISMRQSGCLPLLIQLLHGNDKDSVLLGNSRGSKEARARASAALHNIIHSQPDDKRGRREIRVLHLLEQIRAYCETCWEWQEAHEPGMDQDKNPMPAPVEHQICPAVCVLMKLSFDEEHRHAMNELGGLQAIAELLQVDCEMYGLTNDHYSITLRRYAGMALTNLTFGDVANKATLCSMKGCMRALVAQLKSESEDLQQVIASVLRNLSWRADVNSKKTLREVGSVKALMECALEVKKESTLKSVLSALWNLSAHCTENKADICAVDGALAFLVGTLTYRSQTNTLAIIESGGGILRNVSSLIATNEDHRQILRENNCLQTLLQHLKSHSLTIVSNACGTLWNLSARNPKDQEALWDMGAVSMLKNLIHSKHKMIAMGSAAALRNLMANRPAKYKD

[2] = target: T2, APC‒Asef interaction (Homo sapiens, UniProt P25054); assay: Co-IP of APC‒Asef in drug-treated HEK293T cell lysates; assay type: biochemical; details: AT46 0.2, 1 or 5 μmol/L, 2 h
T2 sequence (P25054 303-876): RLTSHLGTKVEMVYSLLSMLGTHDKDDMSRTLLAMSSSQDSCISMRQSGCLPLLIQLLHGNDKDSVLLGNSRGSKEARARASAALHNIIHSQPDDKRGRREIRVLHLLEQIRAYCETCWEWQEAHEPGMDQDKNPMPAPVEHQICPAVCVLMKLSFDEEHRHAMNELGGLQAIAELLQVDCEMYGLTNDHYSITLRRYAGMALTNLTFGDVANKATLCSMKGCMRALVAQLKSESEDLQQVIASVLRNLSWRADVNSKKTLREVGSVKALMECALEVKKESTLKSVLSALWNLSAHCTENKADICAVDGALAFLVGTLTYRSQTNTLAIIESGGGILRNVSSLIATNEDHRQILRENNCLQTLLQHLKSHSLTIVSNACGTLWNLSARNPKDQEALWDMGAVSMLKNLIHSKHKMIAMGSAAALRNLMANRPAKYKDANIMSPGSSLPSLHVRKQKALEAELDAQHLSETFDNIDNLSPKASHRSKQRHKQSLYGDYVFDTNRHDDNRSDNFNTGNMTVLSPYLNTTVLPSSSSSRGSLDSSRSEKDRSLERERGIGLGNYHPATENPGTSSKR

[3] = target: T2, APC‒Asef interaction; assay: Co-IP of exogenous HA-APC and FLAG-Asef in treated HEK293T cells; assay type: cell-based; details: 20 μmol/L, 48 h
In short: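 HEK293T cells transfected with HA-APC (303‒876) and Flag-Asef plasmids, then exposed to test compound at 20 μmol/L or DMSO for 48 h. Cells lysed in 0.3% NP-40 buffer (50 mmol/L Tris-HCl pH 7.5, 150 mmol/L NaCl, PMSF, NaF, Na₃VO₄, protease inhibitors). Lysate incubated with anti-FLAG magnetic beads 3 h at 4 °C. Bound protein eluted by boiling 10 min at 95 °C in loading buffer.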

[4] = tested on: SW480 cells; assay: Wound healing assay; assay type: cell-based; details: 20 μmol/L, 48 h
In short: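 SW480 cells (1 × 10⁶) grown to confluence at 37 °C, 5% CO₂, then scratched and PBS-washed. Cells cultured in 1% FBS medium with test compound (20 μmol/L) or DMSO. Wound imaged at scratching and after 48 h. Migration expressed relative to DMSO group, mean ± SD of n = 3 independent experiments.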

[5] = tested on: SW480 cells; assay: Transwell migration assay; assay type: cell-based; details: 20 μmol/L, 72 h
In short: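 SW480 cells seeded at 1.5 × 10⁵ per insert in serum-free medium, with complete medium below. Test compound (20 μmol/L) or DMSO added to both chambers for 72 h. Nonmigrated cells swabbed off; migrated cells crystal-violet stained and counted. Counts normalized to DMSO-treated mean, n = 3 independent experiments, mean ± SD.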

[6] = tested on: SW480 cells; assay: Cell cytotoxicity assay; assay type: cell-based; details: 20 μmol/L, 48 h
[7] = Pharmacokinetic study in mice; assay type: in vivo; details: male, BALB/c, mouse, plasma, ip, 1 mg/kg
In short: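 Male BALB/c mice (n = 3/group) dosed once i.p. at 1 mg/kg (5 mL/kg) in DMSO:Cremophor EL:10% HP-β-CD in saline (2:8:90). Blood taken from dorsal metatarsal vein predose and at 0.083–48 h. Plasma obtained by centrifugation at 4000 × g, 5 min, 4 °C. Analysed by LC‒MS/MS on C18 column with acetonitrile/water/0.1% formic acid gradient, negative MRM mode.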

[8] = IC50 ± SD, FP competition assay, three independent experiments

SMILES: CC(C)C[C@H](NC(=O)[C@H](CC1CCCCC1)NC(=O)[C@H](CCC(=O)O)NC(=O)c1ccncn1)C(=O)NC1CC1c1ccccc1 (stereo partly drawn) [AT8]
IC50 [1, 8]: 168 ± 9.5 µM

SMILES: CSc1ncc(Br)c(C(=O)N[C@@H](CCC(=O)O)C(=O)N[C@@H](Cc2ccc3ccccc3c2)C(=O)N[C@@H](CC(C)C)C(=O)N[C@@H]2C[C@H]2c2ccccc2)n1 [AT46]
IC50 [1, 8]: 0.11 ± 0.003 µM
fold increase in potency over parental MAI-400 ([1]; from FP IC50): 24 fold
disruption of APC‒Asef interaction (Co-IP) [2]: dose-dependently attenuated the APC‒Asef interaction in cell lysates
disruption of APC‒Asef interaction (Co-IP) [3]: no disrupting effect on the APC‒Asef interaction in the cell model
migration of SW480 cells, wound healing [4]: no inhibition
migration of SW480 cells, Transwell [5]: no inhibition
survival ability (proliferative viability) of SW480 cells, CCK-8 [6]: did not damage the survival ability of SW480 cells
AUC(0-t) [7]: 124 ± 18.4 ng·h/mL
Cmax [7]: 60.8 ± 5.65 ng/mL
MRT [7]: 1.96 ± 0.58 h
Tmax [7]: 0.83 ± 0.29 h
half-life [7]: 1.2 ± 0.5 h

SMILES: CC(C)C[C@H](NC(=O)[C@H](CC1CC1)NC(=O)[C@H](CCC(=O)O)NC(=O)c1ccncn1)C(=O)NC1CC1c1ccccc1 (stereo partly drawn) [AT7]
IC50 [1, 8]: 61.3 ± 7.2 µM

Inhibitory activity (inhibition rate %) ([1]; at 400 μmol/L): 13.1 ± 0.7%
inhibition at 400 µM [1]: 13%
SMILES: CC(C)C[C@H](NC(=O)[C@H](CO)NC(=O)[C@H](CCC(=O)O)NC(=O)c1ccncn1)C(=O)NCC=Cc1ccccc1 [AT4]

SMILES: CSc1nccc(C(=O)N[C@@H](CCC(=O)O)C(=O)N[C@@H](Cc2ccc3ccccc3c2)C(=O)N[C@@H](CC(C)C)C(=O)N[C@H]2C[C@@H]2c2ccccc2)n1 [AT45]
IC50 [1, 8]: 8.61 ± 0.12 µM

SMILES: CSc1nccc(C(=O)N[C@@H](CC(=O)O)C(=O)N[C@@H](Cc2ccc3ccccc3c2)C(=O)N[C@@H](CC(C)C)C(=O)NC2CC2c2ccccc2)n1 (stereo partly drawn) [AT41]
IC50 [1, 8]: 19.3 ± 0.58 µM

SMILES: CC(C)C[C@H](NC(=O)[C@H](CO)NC(=O)[C@H](CCC(=O)O)NC(=O)c1ccncn1)C(=O)NCCc1ccccc1 [AT3]
IC50 [1, 8]: 323 µM
inhibition at 400 µM [1]: 54.6 ± 2%

SMILES: CC(C)C[C@H](NC(=O)[C@H](Cc1ccccc1)NC(=O)[C@H](CCC(=O)O)NC(=O)c1ccncn1)C(=O)NC1CC1c1ccccc1 (stereo partly drawn) [AT9]
IC50 [1, 8]: 95.4 ± 7.5 µM

SMILES: CSc1ncc(Br)c(C(=O)N[C@@H](CCC(=O)OC(C)(C)C)C(=O)N[C@@H](Cc2ccc3ccccc3c2)C(=O)N[C@@H](CC(C)C)C(=O)N[C@@H]2C[C@H]2c2ccccc2)n1 [AT47]
inhibition at 400 µM [1]: 24.4%
disruption of APC‒Asef interaction (Co-IP) [3]: notably diminished APC‒Asef PPI
migration of SW480 cells, wound healing [4]: inhibited the migration of SW480 cells
migration of SW480 cells, Transwell [5]: suppressed the migration of SW480 cells
survival ability (proliferative viability) of SW480 cells, CCK-8 [6]: did not damage the survival ability of SW480 cells
AUC(0-t) [7]: 4800 ± 868 ng·h/mL
Cmax [7]: 1460 ± 119 ng/mL
MRT [7]: 4.97 ± 1.49 h
Tmax [7]: 1.67 ± 0.58 h
half-life [7]: 11.8 ± 5.7 h

AUC(0-t) [7]: 52.4 ± 6.07 ng·h/mL
Cmax [7]: 101 ± 25 ng/mL
MRT [7]: 0.43 ± 0.07 h
Tmax [7]: 0.25 h
half-life [7]: 0.24 ± 0.06 h
SMILES: C[C@H](NC(=O)OCc1ccccc1)C(=O)NCC(=O)N[C@@H](CCC(=O)O)C(=O)N[C@@H](C)C(=O)N[C@@H](CC1CCCC1)C(=O)N[C@@H](Cc1ccc(O)cc1)C(=O)N[C@@H](CCC(=O)O)C(N)=O [MAI-203, reference compound] (Cbz-AGEA[Ala(cPent)]YE-NH2; N-terminus and C-terminus assumed)

SMILES: CSc1nccc(C(=O)N[C@@H](CCC(=O)O)C(=O)N[C@H](Cc2ccc3ccccc3c2)C(=O)N[C@@H](CC(C)C)C(=O)NC2CC2c2ccccc2)n1 (stereo partly drawn) [AT43]
IC50 [1, 8]: 127 ± 6.6 µM

IC50 ([1]; pIC50, test set, Table 3, pIC50 = ‒Log [IC50 (μmol/L) × 10^−6]): 0.708 µM
SMILES: CSc1nccc(C(=O)N[C@@H](CCC(=O)O)C(=O)N[C@@H](Cc2ccc3ccccc3c2)C(=O)N[C@@H](CC(C)C)C(=O)NC2CC2c2ccccc2)n1 (stereo partly drawn) [AT38]

SMILES: CSc1nccc(C(=O)N[C@@H](CCC(=O)O)C(=O)N[C@@H](Cc2ccc3ccccc3c2)C(=O)N[C@@H](CC(C)C)C(=O)N[C@@H]2C[C@H]2c2ccccc2)n1 [AT44]
IC50 [1, 8]: 0.48 ± 0.07 µM

IC50 [1, 8]: 33 µM and 33.1 µM
SMILES: CSc1nccc(C(=O)N[C@@H](CCC(=O)O)C(=O)N[C@@H](CC2CCCCC2)C(=O)N[C@@H](CC(C)C)C(=O)NC2CC2c2ccccc2)n1 (stereo partly drawn) [AT42]

IC50 [1, 8]: 9.3 µM and 9.34 µM
fold increase in potency over AT6 ([1]; from FP IC50): 2 fold
SMILES: CC(C)C[C@H](NC(=O)[C@H](Cc1ccc2ccccc2c1)NC(=O)[C@H](CCC(=O)O)NC(=O)c1ccncn1)C(=O)NC1CC1c1ccccc1 (stereo partly drawn) [AT10]
